Compound activity (PubChem BioAssay)
An excerpt weighted towards active compounds, which were near 1.7% of everything screened.
CAL PDZ FP-1 = human CAL PDZ-peptide interaction inhibition. Q9HD26. purified CAL PDZ, TMR-peptide fluorescence polarization, 1 h. inhibition, % at 20 µM. 330,000 compounds, 0.02% hits. AID 504414;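 active means highest replicate inhibition of at least 40%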;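 further: plate controls were DMSO neutral control wells for no effect and unlabeled competitor peptide control wells for full effect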
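Test system: tagged CAL PDZ domain / Buffer or medium: sodium phosphate/NaCl buffer pH 7.4 with TCEP, IgG, Thesit / Reagent: TMR-labelled reporter peptide T*-PRC34 bound in PDZ groove / Compound dosing: single point, 20 µM / Schedule: 1 h incubation at room temperature before polarization reading / Technique: fluorescence polarization (mP) / Benchmarks: unlabelled peptide, DMSO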
A3G deaminase = inhibitors of human APOBEC3G DNA deaminase; inhibition, % at 20 µM; recombinant A3G, ssDNA deamination FAM/TAMRA fluorescence; 330,000 compounds, 0.28% hits;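 active means inhibition of at least 40% at 20 µM, with no more than 30% in the related APOBEC3A deaminase screen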;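 further: plate controls were DMSO wells with A3G for no effect and wells lacking A3G enzyme for full effect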
Target sequence (Q9HC16 whole entry, looked up): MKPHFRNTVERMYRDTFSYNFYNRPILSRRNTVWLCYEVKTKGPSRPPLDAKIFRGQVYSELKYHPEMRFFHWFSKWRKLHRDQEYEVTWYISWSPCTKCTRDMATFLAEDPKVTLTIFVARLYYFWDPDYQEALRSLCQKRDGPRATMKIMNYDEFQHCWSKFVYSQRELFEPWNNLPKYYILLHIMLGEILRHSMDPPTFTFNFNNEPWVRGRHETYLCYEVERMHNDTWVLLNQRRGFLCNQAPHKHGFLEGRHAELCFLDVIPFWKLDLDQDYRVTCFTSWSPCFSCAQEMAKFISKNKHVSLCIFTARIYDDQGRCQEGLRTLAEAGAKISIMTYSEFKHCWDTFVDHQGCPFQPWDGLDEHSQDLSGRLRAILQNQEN
LANA DNA inh = blocks KSHV LANA C-terminal domain binding to DNA; MBP-C-LANA/FAM-LBS DNA binding, fluorescence polarization; inhibition, % at 9 µM; 340,000 compounds, 0.078% hits; AID 504423;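 active means highest replicate inhibition at or above 60% at 9 µM, even if other replicates fall short; inactive means all replicates below 60% inhibition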;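 further: 0% = neutral control wells and 100% = 4 µM acridine orange control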
CAL PDZ FP-2 = inhibitors of human CAL PDZ peptide binding; Q9HD26; inhibition, % at 24.9 µM; purified CAL PDZ, TMR-peptide fluorescence polarization, 1 h; 300,000 compounds, 0.92% hits;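 active means mean inhibition of at least 30% with at least half of replicates also reaching 30%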;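 further: 0% = DMSO neutral control and 100% = excess unlabeled competitor peptide PRC23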
Keap1 Nrf2 FP = Keap1-Nrf2 (human) interaction inhibition; Q14145; 340,000 compounds, 0.15% hits; inhibition, % at 9.4 µM; Keap1 Kelch-Nrf2 peptide fluorescence polarization, 1536-well; AID 504523; in the data active means inhibition above about 12%;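 further: human Keap1 Kelch domain with fluorescein labeled Nrf2 9mer peptide probe; 0% = neutral control wells and 100% = peptide positive control; higher means more block of Keap1 binding to Nrf2 peptide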
A3A deaminase = inhibitors of human APOBEC3A DNA deaminase; recombinant A3A, FAM/TAMRA ssDNA deamination fluorescence; inhibition, % at 20 µM; 330,000 compounds, 0.41% hits; AID 493011; P31941;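 active means at least 40% inhibition at 20 µM here, with at most 30% in a related deaminase screen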;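 further: plate controls were A3A with DMSO for no effect and wells lacking A3A enzyme for full effect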
Target sequence (P31941 whole entry, looked up): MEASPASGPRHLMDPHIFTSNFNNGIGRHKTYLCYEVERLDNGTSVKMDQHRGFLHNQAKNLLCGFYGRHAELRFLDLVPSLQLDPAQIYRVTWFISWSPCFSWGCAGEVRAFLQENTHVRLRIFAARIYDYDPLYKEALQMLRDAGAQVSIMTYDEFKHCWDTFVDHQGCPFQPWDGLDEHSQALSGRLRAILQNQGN
* = called active by the depositor; x = no result shown; + = active, no number.

SMILES	CAL PDZ FP-1	A3G deaminase	LANA DNA inh	CAL PDZ FP-2	Keap1 Nrf2 FP	A3A deaminase
Fc1ccccc1Cc1nnc2n1N=C(c1ccc(Cl)cc1)CS2	0	-7	-3	-5	-7	-4
COc1ccc(C(CC(=O)O)NC(=O)c2ccccc2[N+](=O)[O-])cc1 (centres undefined)	0	-4	-3	31*	-1	-1
N#C/C(=C/c1cn[nH]c1-c1cccc(Br)c1)C(=O)O	-1	-3	0	1	-1	1
O=C(COC(=O)Cc1ccc(S(=O)(=O)N2CCOCC2)s1)Nc1ccc(F)cc1F	0	-8	0	45*	-13	-3
c1ccc(CCc2nn3c(Cn4nnc5ccccc54)nnc3s2)cc1	-5	32	3	-2	3	4
Cc1cc(-c2csc(N)n2)c(C)n1CCc1ccccc1	-1	3	1	1	-1	-1
COc1ccc(C(=O)NCc2nnc(SCC(=O)NCc3ccco3)o2)cc1	-1	-4	0	88*	-5	-4
O=C(O)c1ccccc1CSc1nnnn1-c1ccccc1	x	-6	0	81*	2	-2
Cc1occc1C(=O)NCc1ccc(C(=O)O)o1	0	1	1	x	-1	10
O=C(O)C1CC=CCC1C(=O)Nc1ccccc1 (centres undefined)	-1	0	2	1	1	7
O=C(NC1CCCN(Cc2ccc(Cl)cc2)C1)c1cccc(N2CCCC2=O)c1 (centres undefined)	139*	-2	0	-3	-4	-1
COc1ccc(CCC(=O)Nc2ncc(C)s2)cc1OC	-1	4	0	50*	-3	2
CCOC(=O)CSc1nnc(CNC(=O)c2cccc(C)c2)n1C	4	-3	1	76*	-5	1
CSc1ccc(/C=N/n2c(Cc3ccc(Br)cc3)n[nH]c2=S)cc1	-9	-7	-3	-3	5	-1
COCCCNC(=O)c1ccc(S(=O)(=O)c2ccc(C)cc2)c(NC(C)=O)c1	0	-6	-2	-4	-1	-2
Cc1ccc(NC(=O)c2cc(NC(=O)c3ccccc3C(=O)O)ccc2N2CCCCC2)cc1	-3	-6	1	51*	-2	2
Cc1c(NC(=O)COC(=O)CSc2ccc(C(N)=O)cc2[N+](=O)[O-])c(=O)n(-c2ccccc2)n1C	-2	0	0	-1	-4	-4
O=C1CN2NC(=S)N(c3ccc(Cl)cc3)C2=CN1c1ccc(Cl)cc1	1	3	0	-1	5	-3
CCC(=O)Nc1nnc(CSCc2ccc(F)cc2)s1	0	-6	0	-4	-1	2
Cc1ccc(N2CCN(S(=O)(=O)c3c(C)nc4scc(C)n4c3=O)CC2)c(C)c1	0	-4	-2	x	5	-3
CCOC(=O)C1=C(C)Nc2sc(C(=O)c3ccc(C)cc3)c(N)c2C1c1ccc(C(=O)OC)cc1 (centres undefined)	-1	-10	2	-4	-4	-2
CCNc1nc(OC)nc(N(OC)S(=O)(=O)c2ccc(C)cc2)n1	x	-3	-1	74*	-3	3
COc1cccc(CNC(=O)c2ccccc2SCC(=O)N2CCCC2)c1	0	1	0	-7	1	2
COc1cc(NC(=O)CSc2nnc3c(C)cc4c(C)ccc(C)c4n23)c(C(=O)O)cc1OC	0	-3	2	5	1	2
O=C(CN1C(=O)NC2(CCOc3ccccc32)C1=O)N1CCCCC1 (centres undefined)	0	-3	2	-4	-5	0
SMILES	CAL PDZ FP-1	A3G deaminase	LANA DNA inh	CAL PDZ FP-2	Keap1 Nrf2 FP	A3A deaminase
O=C(CCn1cnnn1)Nc1ccc(Cl)cc1Cl	-1	-1	1	86*	5	-3
O=C(Nc1cccc(F)c1)c1ccco1	54*	-6	0	1	4	0
Cc1cccc(OCCCn2c(CO)nc3ccccc32)c1	x	0	0	89*	-1	9
CCOC(=O)c1ccc(NC(=O)C2CC3CCC2C3)cc1 (centres undefined)	x	-7	x	x	x	-1
C#CCN1[C@@H]2CCN(C2)c2cc(Br)ccc2S1(=O)=O	0	x	-2	51*	-5	x
O=C(c1ccc(-c2ccccc2)cc1)N1CCN(c2ccccn2)CC1	-1	-1	-2	78*	0	1
Cc1ccc(NC(=S)N2CCN(Cc3ccccc3)CC2)cc1	0	-10	0	6	1	-4
N=C1SCC(=O)N1c1ncc(Cc2ccccc2Cl)s1	0	x	0	30*	1	x
O=C(COc1ccc(Cl)c2cccnc12)N1CCOCC1	0	-7	0	115*	-3	-5
CCC(C(=O)OCn1nnc2ccccc2c1=O)c1ccccc1 (centres undefined)	-1	-4	0	54*	-1	5
COc1ccc(NC(=O)C2CCN(S(=O)(=O)c3ccc(N4CCCC4=O)cc3)CC2)c(OC)c1	-2	5	0	34*	-2	3
COc1ccc(CNC(=O)CCN2C(=S)NC(C)(C)CC2C)cc1 (centres undefined)	-2	-12	-2	65*	0	-2
C/C(CC(=O)Nc1ccccc1C)=N\NC(=O)Cc1csc(N)n1	-1	-3	0	44*	-4	-4
COc1ccccc1-c1c(C)nn2c(N)c(-c3ccccc3)cnc12	x	2	1	69*	4	1
O=C(NCCCN1CCOCC1)C(=O)NCc1ccco1	0	-7	-2	8	3	-6
O=C(NCCc1ccc(F)cc1)c1ccc(Cl)c(S(=O)(=O)N2CCOCC2)c1	-1	-1	0	0	-1	12
CCN1CCN(S(=O)(=O)c2ccc(Cl)c(C(=O)Oc3ccc(CC(=O)OC)cc3)c2)CC1	-1	x	1	80*	-3	x
COc1cc(C2C3CN(C)CC=C3C(C#N)=C(N)C2(C#N)C#N)ccc1OC(C)C (centres undefined)	-1	-6	33	x	2	-2
N#C/C(=C/c1cn[nH]c1-c1ccc(Br)cc1)C(=O)O	-2	-3	-1	33*	4	-1
Cc1ccc(S(=O)(=O)N2CCN(C(=O)CCC(=O)Nc3ccc(Br)c(C)c3)CC2)cc1	-1	x	0	-3	6	x
Nc1nc2c(s1)CCc1c-2cnn1-c1ccccc1	15	54*	-1	0	-17	-3
COc1ccc(NC(C)=O)cc1NC(C)c1nc2sc(C)c(C)c2c(=O)[nH]1 (centres undefined)	-2	-14	0	59*	-1	-5
